From ChEMBL document CHEMBL1158184, “Synthesis and anti-CVB 3 evaluation of substituted 5-nitro-2-phenoxybenzonitriles” (Bioorg Med Chem Lett, 2008)

Key:
Coxsackievirus B3 = experiment: Antiviral activity against Coxsackievirus B3 assessed as reduction of virus-induced cytopathogenicity after 3 days by MTS assay; format: functional, organism-based; conditions: Enterovirus B, 72 h
Procedure, shortened: (§1)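 MTS-based CPE reduction assay. Confluent cell monolayers were infected with 100 CCID50 of virus and left 2 h at 37 °C for adsorption, then the inoculum was removed and serial compound dilutions were added. MTS/PMS was added for 2 h and OD was read at 498 nm. EC50 was derived from %CPE relative to uninfected and infected untreated controls.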

Coxsackievirus A24 = experiment: Antiviral activity against Coxsackievirus A24 in human MRC5 cells; format: functional
Procedure, shortened: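 MTS-based CPE-reduction assay. Confluent monolayers were infected with 100 CCID50 of virus and adsorbed for 2 h at 37 °C; virus was then removed and serial compound dilutions added. Cultures were incubated 3 days at 37 °C until complete CPE in the untreated virus control. After MTS/PMS for 2 h, OD was read at 498 nm, %CPE calculated against uninfected and infected-untreated controls, and EC50 derived.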

Echovirus E9 = experiment: Antiviral activity against Echovirus 9 in human MRC5 cells; format: functional; procedure, shortened: as §1
Echovirus E11 = experiment: Antiviral activity against Echovirus 11 in human MRC5 cells; format: functional; procedure, shortened: as §1
enterovirus D68 = experiment: Antiviral activity against Enterovirus 68 in human MRC5 cells; format: functional; procedure, shortened: as §1
Coxsackievirus B1 = experiment: Antiviral activity against Coxsackievirus B1 in african green monkey Vero cells; format: functional; procedure, shortened: as §1
Coxsackievirus B2 = experiment: Antiviral activity against Coxsackievirus B2 in african green monkey Vero cells; format: functional; procedure, shortened: as §1
Coxsackievirus B4 = experiment: Antiviral activity against Coxsackievirus B4 in african green monkey Vero cells; format: functional; procedure, shortened: as §1
Coxsackievirus B5 = experiment: Antiviral activity against Coxsackievirus B5 in african green monkey Vero cells; format: functional; procedure, shortened: as §1
Coxsackievirus B6 = experiment: Antiviral activity against Coxsackievirus B6 in african green monkey Vero cells; format: functional; procedure, shortened: as §1

`N#Cc1ccccc1Oc1ccc([N+](=O)[O-])cc1C#N` showed an IC50 (Coxsackievirus B3) of 11 µM.

`N#Cc1cc([N+](=O)[O-])ccc1Oc1cccc(I)c1` showed an IC50 (Coxsackievirus B3) of 5.7 µM.

`N#Cc1cc([N+](=O)[O-])ccc1Oc1cccc(N)c1` was tested, and the IC50 (Coxsackievirus B3) was 241 µM.

`Cc1cc(C)cc(Oc2ccc([N+](=O)[O-])cc2C#N)c1` was tested, and the IC50 (Coxsackievirus B3) was > 324 µM.

`CS(=O)(=O)c1ccc(Oc2ccc([N+](=O)[O-])cc2C#N)cc1` showed an IC50 (Coxsackievirus B3) of 174 µM.

`N#Cc1cc([N+](=O)[O-])ccc1Oc1c(Cl)cc(Cl)cc1Cl` showed an IC50 (Coxsackievirus B3) of 72 µM.

In the case of `N#Cc1cc([N+](=O)[O-])ccc1Oc1ccc(Cl)cc1N`, the IC50 (Coxsackievirus B3) is reported as > 53 µM.

`N#Cc1cc([N+](=O)[O-])ccc1Oc1cccc(Br)c1` showed an IC50 (Coxsackievirus B3) of 5 µM.

For `N#Cc1cc([N+](=O)[O-])ccc1Oc1ccc([N+](=O)[O-])cc1`, the IC50 (Coxsackievirus B3) was 3.3 µM, the Activity (Coxsackievirus A24) was >350 µM and the Activity (Echovirus E9) was >350 µM. For the same compound, the Activity (Echovirus E11) was >350 µM and the Activity (enterovirus D68) was >350 µM.

For `N#Cc1cc([N+](=O)[O-])ccc1Oc1ccc(Br)cc1`, the IC50 (Coxsackievirus B3) was 5.7 µM.

For `Cc1ccccc1Oc1ccc([N+](=O)[O-])cc1C#N`, the IC50 (Coxsackievirus B3) was 57 µM.

`CN(C)c1cccc(Oc2ccc([N+](=O)[O-])cc2C#N)c1` was tested, and the IC50 (Coxsackievirus B3) was 31 µM.

`N#Cc1cc([N+](=O)[O-])ccc1Oc1ccccc1Cl` was tested, and the IC50 (Coxsackievirus B3) was 6.9 µM, the Activity (Coxsackievirus B1) was 5.6 µM and the Activity (Coxsackievirus B2) was 6.2 µM. For the same compound, the Activity (Coxsackievirus B4) was 14 µM, the Activity (Coxsackievirus B5) was 3.1 µM and the Activity (Coxsackievirus B6) was 8.1 µM. It also gave an Activity (Coxsackievirus A24) of 23 µM, an Activity (Echovirus E9) of 35 µM and an Activity (Echovirus E11) of 35 µM. The Activity (enterovirus D68) was 22 µM.

Work on `Cc1cc(Oc2ccc([N+](=O)[O-])cc2C#N)ccc1Cl` yielded an IC50 (Coxsackievirus B3) of 2 µM, an Activity (Coxsackievirus B1) of 4.8 µM and an Activity (Coxsackievirus B2) of 5.2 µM. For the same compound, the Activity (Coxsackievirus B4) was >346 µM, the Activity (Coxsackievirus B5) was 2.1 µM and the Activity (Coxsackievirus B6) was >346 µM. The Activity (Coxsackievirus A24) was 234 µM, the Activity (Echovirus E9) was >346 µM and the Activity (Echovirus E11) was >346 µM. For the same compound, the Activity (enterovirus D68) was >346 µM.

`N#Cc1cc([N+](=O)[O-])ccc1Oc1cccc(Cl)c1` showed an IC50 (Coxsackievirus B3) of 4.9 µM.

Compound `Cc1cccc(Oc2ccc([N+](=O)[O-])cc2C#N)c1` has an IC50 (Coxsackievirus B3) of 6.4 µM, an Activity (Coxsackievirus B1) of 8.9 µM and an Activity (Coxsackievirus B2) of 11 µM. For the same compound, the Activity (Coxsackievirus B4) was 22 µM, the Activity (Coxsackievirus B5) was 13 µM and the Activity (Coxsackievirus B6) was 22 µM. The Activity (Coxsackievirus A24) was 19 µM, the Activity (Echovirus E9) was >393 µM and the Activity (Echovirus E11) was >393 µM. The Activity (enterovirus D68) was 76 µM.

`CSc1ccc(Oc2ccc([N+](=O)[O-])cc2C#N)cc1` gave an IC50 (Coxsackievirus B3) of 93 µM.

Work on `COc1ccccc1Oc1ccc([N+](=O)[O-])cc1C#N` yielded an IC50 (Coxsackievirus B3) of 54 µM.

Compound `N#Cc1cc([N+](=O)[O-])ccc1Oc1ccccc1` has an IC50 (Coxsackievirus B3) of 8.7 µM, an Activity (Coxsackievirus B1) of 6.9 µM and an Activity (Coxsackievirus B2) of 17 µM. It also gave an Activity (Coxsackievirus B4) of 26 µM, an Activity (Coxsackievirus B5) of 10 µM and an Activity (Coxsackievirus B6) of 19 µM. For the same compound, the Activity (Coxsackievirus A24) was >240 µM, the Activity (Echovirus E9) was >416 µM and the Activity (Echovirus E11) was >416 µM. The Activity (enterovirus D68) was >416 µM.

`CC(=O)c1cccc(Oc2ccc([N+](=O)[O-])cc2C#N)c1` was tested, and the IC50 (Coxsackievirus B3) was 57 µM.

Compound `N#Cc1cc([N+](=O)[O-])ccc1Oc1ccc(I)cc1` has an IC50 (Coxsackievirus B3) of 5.7 µM.

`CC(C)c1cccc(Oc2ccc([N+](=O)[O-])cc2C#N)c1` was tested, and the IC50 (Coxsackievirus B3) was 40 µM.

With `N#Cc1cc([N+](=O)[O-])ccc1Oc1cccc(NC(N)=S)c1` the IC50 (Coxsackievirus B3) was 234 µM.

`N#Cc1cc([N+](=O)[O-])ccc1Oc1ccc(N)c([N+](=O)[O-])c1` gave an IC50 (Coxsackievirus B3) of 10 µM.

In the case of `CC(=O)Nc1ccc(Oc2ccc([N+](=O)[O-])cc2C#N)cc1`, the IC50 (Coxsackievirus B3) is reported as > 336 µM.

`N#Cc1cc([N+](=O)[O-])ccc1Oc1cc(Cl)c(Cl)cc1Cl` was tested, and the IC50 (Coxsackievirus B3) was 59 µM.

With `N#Cc1cc([N+](=O)[O-])ccc1Oc1ccc(Br)cc1Cl` the IC50 (Coxsackievirus B3) was 3.7 µM.

Work on `COc1ccc(Oc2ccc([N+](=O)[O-])cc2C#N)cc1` yielded an IC50 (Coxsackievirus B3) of 46 µM.

For `CCc1cc(Oc2ccc([N+](=O)[O-])cc2C#N)ccc1Cl`, the IC50 (Coxsackievirus B3) was > 330 µM.

In the case of `N#Cc1cccc(Oc2ccc([N+](=O)[O-])cc2C#N)c1`, the IC50 (Coxsackievirus B3) is reported as 7.4 µM.

`Cc1ccc(Oc2ccc([N+](=O)[O-])cc2C#N)cc1C` was tested, and the IC50 (Coxsackievirus B3) was 99 µM.

For `Cc1cc(Cl)ccc1Oc1ccc([N+](=O)[O-])cc1C#N`, the IC50 (Coxsackievirus B3) was 11 µM.

`N#Cc1cc([N+](=O)[O-])ccc1Oc1ccc(Cl)cc1Br` was tested, and the IC50 (Coxsackievirus B3) was 3.7 µM.

Work on `Cc1cc(Oc2ccc([N+](=O)[O-])cc2C#N)ccc1Br` yielded an IC50 (Coxsackievirus B3) of 2.6 µM.

With `N#Cc1cc([N+](=O)[O-])ccc1Oc1ccc([N+](=O)[O-])cc1Cl` the IC50 (Coxsackievirus B3) was 39 µM.

`N#Cc1cc([N+](=O)[O-])ccc1Oc1ccc(Cl)cc1` was tested, and the IC50 (Coxsackievirus B3) was 5 µM, the Activity (Echovirus E9) was >364 µM and the Activity (Echovirus E11) was >364 µM. The Activity (enterovirus D68) was >364 µM.

For `C[S+]([O-])c1ccc(Oc2ccc([N+](=O)[O-])cc2C#N)cc1` (stereo not given), the IC50 (Coxsackievirus B3) was 205 µM.

Work on `CC(=O)c1ccc(Oc2ccc([N+](=O)[O-])cc2C#N)cc1` yielded an IC50 (Coxsackievirus B3) of 35 µM.

In the case of `N#Cc1cc([N+](=O)[O-])ccc1Oc1ccc(Cl)c(Cl)c1Cl`, the IC50 (Coxsackievirus B3) is reported as > 146 µM.

With `N#Cc1cc([N+](=O)[O-])ccc1Oc1ccc(C(N)=O)cc1` the IC50 (Coxsackievirus B3) was > 353 µM.

`N#Cc1cc([N+](=O)[O-])ccc1Oc1ccc(Br)cc1Br` showed an IC50 (Coxsackievirus B3) of 6.2 µM.

In the case of `N#Cc1cc([N+](=O)[O-])ccc1Oc1cccc(C(=O)O)c1`, the IC50 (Coxsackievirus B3) is reported as > 352 µM.

In the case of `N#Cc1cc([N+](=O)[O-])ccc1Oc1cc(Cl)ccc1Cl`, the IC50 (Coxsackievirus B3) is reported as 3.8 µM, the Activity (Echovirus E9) is reported as >323 µM and the Activity (Echovirus E11) is reported as >323 µM. For the same compound, the Activity (enterovirus D68) was >323 µM.

For `N#Cc1cc([N+](=O)[O-])ccc1Oc1ccc(N)cc1`, the IC50 (Coxsackievirus B3) was 106 µM.

`Cc1ccc(Oc2ccc([N+](=O)[O-])cc2C#N)cc1` gave an IC50 (Coxsackievirus B3) of 6.2 µM.

`N#Cc1cc([N+](=O)[O-])ccc1Oc1cccc(Cl)c1Cl` gave an IC50 (Coxsackievirus B3) of 4.9 µM, an Activity (Coxsackievirus B1) of 3.3 µM and an Activity (Coxsackievirus B2) of 8.6 µM. For the same compound, the Activity (Coxsackievirus B4) was 17 µM, the Activity (Coxsackievirus B5) was 4.8 µM and the Activity (Coxsackievirus B6) was 10 µM. The Activity (Coxsackievirus A24) was >309 µM, the Activity (Echovirus E9) was >323 µM and the Activity (Echovirus E11) was >323 µM. For the same compound, the Activity (enterovirus D68) was >323 µM.

`N#Cc1cc([N+](=O)[O-])ccc1Oc1ccc(Cl)cc1Cl` was tested, and the IC50 (Coxsackievirus B3) was 13 µM.

`N#Cc1cc([N+](=O)[O-])ccc1Oc1cc(Cl)cc(Cl)c1` was tested, and the IC50 (Coxsackievirus B3) was > 81 µM.

`N#Cc1cc([N+](=O)[O-])ccc1Oc1cccc([N+](=O)[O-])c1` gave an IC50 (Coxsackievirus B3) of 38 µM.

`N#Cc1ccc(Oc2ccc([N+](=O)[O-])cc2C#N)c(Cl)c1` showed an IC50 (Coxsackievirus B3) of 7.3 µM.

For `CC(C)(C)c1ccc(Oc2ccc([N+](=O)[O-])cc2C#N)cc1`, the IC50 (Coxsackievirus B3) was > 338 µM.

For `CC(=O)Nc1cccc(Oc2ccc([N+](=O)[O-])cc2C#N)c1`, the IC50 (Coxsackievirus B3) was 121 µM.

In the case of `Cc1cc(Oc2ccc([N+](=O)[O-])cc2C#N)ccc1[N+](=O)[O-]`, the IC50 (Coxsackievirus B3) is reported as 11 µM.

In the case of `N#Cc1cc([N+](=O)[O-])ccc1Oc1ccccc1Br`, the IC50 (Coxsackievirus B3) is reported as > 143 µM.

For `N#Cc1cc([N+](=O)[O-])ccc1Oc1ccc(C(=O)O)cc1`, the IC50 (Coxsackievirus B3) was > 352 µM.

`N#Cc1cc([N+](=O)[O-])ccc1Oc1cccc(NC(N)=O)c1` was tested, and the IC50 (Coxsackievirus B3) was > 335 µM.

`N#Cc1cc([N+](=O)[O-])ccc1Oc1ccc(Br)c(Cl)c1` showed an IC50 (Coxsackievirus B3) of 6.7 µM.

Work on `N#Cc1ccc(Oc2ccc([N+](=O)[O-])cc2C#N)cc1` yielded an IC50 (Coxsackievirus B3) of 4.1 µM.

In the case of `N#Cc1cc([N+](=O)[O-])ccc1Oc1ccc(CO)cc1`, the IC50 (Coxsackievirus B3) is reported as 121 µM.

Work on `N#Cc1cc([N+](=O)[O-])ccc1Oc1ccc(Cl)c(Cl)c1` yielded an IC50 (Coxsackievirus B3) of 6.5 µM, an Activity (Coxsackievirus B1) of 15 µM and an Activity (Coxsackievirus B2) of 15 µM. It also gave an Activity (Coxsackievirus B4) of 17 µM, an Activity (Coxsackievirus B5) of 18 µM and an Activity (Coxsackievirus B6) of 12 µM. The Activity (Coxsackievirus A24) was 1.8 µM, the Activity (Echovirus E9) was >324 µM and the Activity (Echovirus E11) was 6.7 µM. It also gave an Activity (enterovirus D68) of 12 µM.

Compound `COc1cccc(Oc2ccc([N+](=O)[O-])cc2C#N)c1` has an IC50 (Coxsackievirus B3) of 12 µM.
